Test results taken from ChEMBL document CHEMBL1938298, “Synthesis and characterization of [¹²⁵I]2-iodo N-[(S)-{(S)-1-methylpiperidin-2-yl}(phenyl)methyl]3-trifluoromethyl-benzamide as novel imaging probe for glycine transporter 1” (Bioorg Med Chem, 2011).
Activity calls are given as the source filed them. The rule behind the calls is not given here.

What was measured:
[1] = tested on: Mus musculus; assay: In vivo binding affinity to GlyT1 in ddY mouse brain hippocampus at 33.3 kBq, iv after 30 mins in presence of N-Me-SSR504734 2 mg/kg, iv administered 15 mins prior to compound administration relative to control; assay type: functional, organism-based; design: dose 2 mg/kg; conditions: tested as the 125I-labelled form
Procedure, shortened: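 Blocking study in male ddY mice (6 weeks, 30–35 g). The blocker (2 mg/kg in 30% DMSO/saline) was injected i.v. 15 min before about 33.3 kBq [125I]tracer i.v.; mice were killed at 30 or 60 min. Brains were divided into cortex, corpus callosum, hippocampus, thalamus, midbrain, medulla and cerebellum, weighed and gamma-counted as % dose/g. Values are mean ± SD, n = 5–6, compared to control by Kruskal–Wallis with Dunn's post-test.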

[2] = molecular target: T1, Sodium- and chloride-dependent glycine transporter 1 (Rattus norvegicus) (UniProt P28572); assay: Binding affinity to GlyT1 in rat brain striatum at 0.03 to 0.04 nM preincubated for 20 mins in binding buffer before compound addition measured after 30 mins by autoradiography in presence of 1 mM GlyT1 substrate glycine relative to control; assay type: tissue-based; conditions: tested as the 125I-labelled form
T1 sequence (whole entry): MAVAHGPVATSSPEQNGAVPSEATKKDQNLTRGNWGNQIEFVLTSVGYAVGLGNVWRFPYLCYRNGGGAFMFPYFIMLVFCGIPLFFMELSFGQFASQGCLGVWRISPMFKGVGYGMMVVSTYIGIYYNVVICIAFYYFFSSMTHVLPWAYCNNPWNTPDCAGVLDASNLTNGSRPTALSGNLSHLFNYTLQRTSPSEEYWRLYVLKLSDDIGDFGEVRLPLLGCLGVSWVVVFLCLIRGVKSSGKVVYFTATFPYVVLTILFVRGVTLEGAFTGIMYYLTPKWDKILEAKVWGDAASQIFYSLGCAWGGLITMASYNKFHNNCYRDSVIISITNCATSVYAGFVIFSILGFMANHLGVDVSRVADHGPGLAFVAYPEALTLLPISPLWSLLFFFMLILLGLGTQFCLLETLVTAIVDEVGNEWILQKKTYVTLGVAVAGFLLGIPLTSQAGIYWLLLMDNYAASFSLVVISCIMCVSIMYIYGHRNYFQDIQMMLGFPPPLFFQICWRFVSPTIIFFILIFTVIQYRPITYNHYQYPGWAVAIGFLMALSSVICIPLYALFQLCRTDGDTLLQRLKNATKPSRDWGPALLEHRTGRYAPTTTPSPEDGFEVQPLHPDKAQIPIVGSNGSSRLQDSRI

[3] = tested on: Mus musculus; assay: In vivo binding affinity to GlyT1 in ddY mouse brain cerebral cortex at 200 kBq, iv after 60 mins by autoradiography relative to control; assay type: functional, organism-based; conditions: tested as the 125I-labelled form
Procedure, shortened: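 Ex vivo autoradiography in mice given 200 kBq [125I]tracer i.v. and killed at 60 min. Brains were removed, frozen on dry ice and cut into 20 µm sagittal cryosections, which were exposed to an imaging plate for 7 days. Regional signal was quantified as PSL/mm² (n = 5) and compared to control by Kruskal–Wallis with Dunn's post-test.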

[4] = molecular target: T1, Sodium- and chloride-dependent glycine transporter 1 (Rattus norvegicus); assay: Binding affinity to GlyT1 in rat brain midbrain at 0.03 to 0.04 nM preincubated for 20 mins in binding buffer before compound addition measured after 30 mins by autoradiography in presence of GlyT1 inhibitor N-Me-SSR504734 relative to control; assay type: tissue-based; conditions: tested as the 125I-labelled form
[5] = molecular target: T1, Sodium- and chloride-dependent glycine transporter 1 (Rattus norvegicus); assay: Binding affinity to GlyT1 in rat brain midbrain at 0.03 to 0.04 nM preincubated for 20 mins in binding buffer before compound addition measured after 30 mins by autoradiography in presence of 10 mM GlyT1 substrate glycine relative to control; assay type: tissue-based; conditions: tested as the 125I-labelled form
[6] = molecular target: T1, Sodium- and chloride-dependent glycine transporter 1 (Rattus norvegicus); assay: Binding affinity to GlyT1 in rat brain medullary region at 0.03 to 0.04 nM preincubated for 20 mins in binding buffer before compound addition measured after 30 mins by autoradiography in presence of 0.01 mM GlyT1 inhibitor SSR504734 relative to control; assay type: tissue-based; conditions: tested as the 125I-labelled form
Procedure, shortened: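 Rat brain sagittal sections (20 µm) preincubated 20 min at 25 °C in Tris-HCl buffer pH 7.5 (NaCl, KCl, MgCl2, CaCl2), then 30 min at 25 °C with [125I] tracer (100 kBq, 0.03–0.04 nM) plus competitor (10 µM; glycine 1 or 10 mM). Cold washes, imaging plate 3 days, ROI PSL minus background per mm². % control from ≥triplicate slices, three rats.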

[7] = tested on: Liver; assay: Drug uptake in ddY mouse liver at 11.1 kBq, iv after 0.5 min by gamma counting; assay type: ADME, organism-based; conditions: in vivo
Procedure, shortened: (§1)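 Male ddY mice (6 weeks, 30–35 g) were given about 11.1 kBq of [125I]tracer in 0.1 mL i.v. via the tail vein. At each time point the animals were killed and organs dissected, weighed and gamma-counted. Uptake is expressed as % injected dose per gram of tissue, mean ± SD, n = 5–6.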

[8] = tested on: Liver; assay: Drug uptake in ddY mouse liver at 11.1 kBq, iv after 5 min by gamma counting; assay type: ADME, organism-based; conditions: in vivo; procedure, shortened: as §1
[9] = tested on: Liver; assay: Drug uptake in ddY mouse liver at 11.1 kBq, iv after 15 min by gamma counting; assay type: ADME, organism-based; conditions: in vivo; procedure, shortened: as §1
[10] = tested on: Intestine; assay: Drug uptake in ddY mouse intestine at 11.1 kBq, iv after 5 min by gamma counting; assay type: ADME, organism-based; conditions: in vivo
Procedure, shortened: (§2)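 Male ddY mice (6 weeks, 30–35 g) received about 11.1 kBq [125I]tracer in 0.1 mL i.v. via tail vein. Killed at set times, organs dissected and weighed, radioactivity gamma counted. Reported as % injected dose/g tissue, mean ± SD, n = 5–6.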

[11] = tested on: Intestine; assay: Drug uptake in ddY mouse intestine at 11.1 kBq, iv after 180 min by gamma counting; assay type: ADME, organism-based; conditions: in vivo, 3 h; procedure, shortened: as §2
[12] = tested on: Spleen; assay: Drug uptake in ddY mouse spleen at 11.1 kBq, iv after 180 min by gamma counting; assay type: ADME, organism-based; conditions: in vivo, 3 h; procedure, shortened: as §1
[13] = tested on: Lung; assay: Drug uptake in ddY mouse lung at 11.1 kBq, iv after 30 min by gamma counting; assay type: ADME, organism-based; conditions: in vivo, 0.5 h; procedure, shortened: as §1
[14] = tested on: Lung; assay: Drug uptake in ddY mouse lung at 11.1 kBq, iv after 180 min by gamma counting; assay type: ADME, organism-based; conditions: in vivo, 3 h; procedure, shortened: as §1
[15] = tested on: Mus musculus; assay: In vivo binding affinity to GlyT1 in ddY mouse brain thalamus at 33.3 kBq, iv after 60 mins in presence of nonradioactive compound 2 mg/kg, iv administered 15 mins prior to compound administration relative to control; assay type: functional
[16] = tested on: Mus musculus; assay: In vivo binding affinity to GlyT1 in ddY mouse brain midbrain at 33.3 kBq, iv after 60 mins in presence of N-Me-SSR504734 2 mg/kg, iv administered 15 mins prior to compound administration relative to control; assay type: functional
[17] = tested on: Nucleic Acid; assay: Ratio of drug level in brain to blood in ddY mouse at 11.1 kBq, iv after 180 min by gamma counting; assay type: ADME, organism-based; conditions: 3 h
[18] = Lipophilicity, log D of the compound at pH 7.4; assay type: physicochemical; conditions: buffer
[19] = tested on: Stomach; assay: Drug uptake in ddY mouse stomach at 11.1 kBq, iv after 5 min by gamma counting; assay type: ADME, organism-based; conditions: in vivo; procedure, shortened: as §1
[20] = tested on: Stomach; assay: Drug uptake in ddY mouse stomach at 11.1 kBq, iv after 30 min by gamma counting; assay type: ADME, organism-based; conditions: in vivo, 0.5 h; procedure, shortened: as §1
[21] = tested on: Pancreas; assay: Drug uptake in ddY mouse pancreas at 11.1 kBq, iv after 30 min by gamma counting; assay type: ADME, organism-based; conditions: in vivo, 0.5 h; procedure, shortened: as §1
[22] = tested on: Pancreas; assay: Drug uptake in ddY mouse pancreas at 11.1 kBq, iv after 60 min by gamma counting; assay type: ADME, organism-based; conditions: in vivo, 1 h; procedure, shortened: as §1

CN1CCCC[C@H]1[C@@H](NC(=O)c1cccc(C(F)(F)F)c1I)c1ccccc1
Activity [1]: Active
Activity [2]: 122%
Activity [3]: inactive
Activity [4]: 25.3%
Activity [5]: 52.1%
Activity [6]: 31.7%

CN1CCCC[C@H]1[C@@H](NC(=O)c1cccc(C(F)(F)F)c1[125I])c1ccccc1
Drug uptake [7]: 1.82 % ID/g
Drug uptake [8]: 9.25 % ID/g
Drug uptake [9]: 11.51 % ID/g
Drug uptake [10]: 2.47 % ID/g
Drug uptake [11]: 17.13 % ID/g
Drug uptake [12]: 3.41 % ID/g
Drug uptake [13]: 17.07 % ID/g
Drug uptake [14]: 9.34 % ID/g
Activity [15]: 58%
Activity [16]: 48%
Ratio [17]: 0.85
logD [18]: 2.86
Drug uptake [19]: 3.3 % ID/g
Drug uptake [20]: 8.66 % ID/g
Drug uptake [21]: 12.02 % ID/g
Drug uptake [22]: 9.51 % ID/g
